Results reported in ChEMBL document CHEMBL4364301 (Eur J Med Chem, 2019).
Calls of active or inactive are those of the source. No cut-off for these calls is given here.

Assays:
DU-145 = assay: Antiproliferative activity against human DU145 cells assessed as reduction in cell growth incubated for 96 hrs by propidium iodide based 2D monolayer assay; format: functional; conditions: for IC50: DU-145, 96 h
How it was run: (§1)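 After 24 h recovery, compound in medium or medium alone (control wells) was added at 10 half-log concentrations from 0.0032 to 100 µM, in triplicate, with at most 0.3% DMSO. After 96 h, wells were PBS-washed, stained with 7 µg/ml PI and 0.1% Triton X-100, and fluorescence read at 530/620 nm. IC50 came from a 4-parameter fit, geometric mean.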

CWR22R [1] = assay: Antiproliferative activity against human 22Rv1 cells assessed as reduction in cell growth incubated for 96 hrs by propidium iodide based 2D monolayer assay; format: functional; how it was run: as §1
LNCaP = assay: Antiproliferative activity against human LNCAP cells assessed as reduction in cell growth incubated for 96 hrs by propidium iodide based 2D monolayer assay; format: functional; how it was run: as §1
VCaP = assay: Antiproliferative activity against human VCaP cells assessed as reduction in cell growth incubated for 96 hrs by propidium iodide based 2D monolayer assay; format: functional
How it was run: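 VCaP cells in RPMI 1640 with 10% FCS at 37 °C, 5% CO2, seeded 4,000–20,000 cells/well and left 24 h before dosing. Compounds from DMSO stocks were diluted in half-log steps in medium, 10 concentrations 0.0032–100 μM, triplicate wells, max 0.3% DMSO. After 96 h, cells were washed, stained with 7 μg/ml propidium iodide plus 0.1% Triton X-100 for 1–2 h at room temperature, and fluorescence read at ex 530/em 620 nm.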

Androgen receptor = target: T1, Androgen receptor (Rattus norvegicus, UniProt P15207); assay: Antagonist activity at GAL4-DBD fused rat androgen receptor expressed in UAS-bla 293 cells assessed as reduction in R1881-induced activation incubated for 16 hrs followed by fluorescence substrate addition and measured after 2 hrs by beta lactamase reporter gene assay; format: cell-based
T1 sequence (P15207 whole entry): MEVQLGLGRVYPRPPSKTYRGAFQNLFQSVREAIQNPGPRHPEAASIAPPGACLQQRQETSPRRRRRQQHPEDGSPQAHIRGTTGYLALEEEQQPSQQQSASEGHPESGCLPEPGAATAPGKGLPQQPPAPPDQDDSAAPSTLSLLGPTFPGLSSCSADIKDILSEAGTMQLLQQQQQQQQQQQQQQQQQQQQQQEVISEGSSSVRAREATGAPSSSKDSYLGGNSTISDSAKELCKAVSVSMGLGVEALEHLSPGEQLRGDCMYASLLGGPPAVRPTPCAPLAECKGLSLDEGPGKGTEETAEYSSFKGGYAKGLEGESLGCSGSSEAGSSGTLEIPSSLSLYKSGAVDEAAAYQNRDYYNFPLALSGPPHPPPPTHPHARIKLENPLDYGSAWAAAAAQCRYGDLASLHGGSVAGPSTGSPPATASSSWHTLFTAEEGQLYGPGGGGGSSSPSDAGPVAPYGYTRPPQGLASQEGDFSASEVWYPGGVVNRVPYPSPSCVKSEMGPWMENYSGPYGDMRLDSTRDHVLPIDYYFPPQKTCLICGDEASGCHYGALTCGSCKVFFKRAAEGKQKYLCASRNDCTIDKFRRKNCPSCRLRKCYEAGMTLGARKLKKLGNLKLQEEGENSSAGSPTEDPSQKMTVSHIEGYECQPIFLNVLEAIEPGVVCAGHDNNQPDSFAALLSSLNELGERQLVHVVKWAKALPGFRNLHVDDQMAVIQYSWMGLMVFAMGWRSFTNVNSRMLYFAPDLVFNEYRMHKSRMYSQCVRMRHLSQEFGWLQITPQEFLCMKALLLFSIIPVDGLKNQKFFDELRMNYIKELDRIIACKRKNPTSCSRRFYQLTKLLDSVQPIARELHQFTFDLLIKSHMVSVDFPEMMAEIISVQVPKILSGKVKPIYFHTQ

[2] = Metabolic stability in liver microsomes (unknown origin) assessed as intrinsic clearance per mg of protein at 3 uM measured upto 45 mins in presence of NADPH by LC-MS/MS analysis; format: ADME, Microsome; conditions: read-out: CLH
How it was run: (§2)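 Pooled liver microsomes at 0.5 mg/mL protein in 0.1 M phosphate buffer pH 7.4 were incubated with 3 μM compound (0.25% DMSO) at 37 °C. Reactions were started with 1 mM NADPH and sampled at 0, 5, 15, 30 and 45 min. A minus-NADPH control ran for 45 min. Reactions were quenched in methanol and analysed by LC-MS/MS to give CLint and t1/2.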

[3] = Metabolic stability in liver microsomes (unknown origin) assessed as half life at 3 uM measured upto 45 mins in presence of NADPH by LC-MS/MS analysis; format: ADME, Microsome; how it was run: as §2
[4] = target: Voltage-gated inwardly rectifying potassium channel KCNH2 (Homo sapiens, UniProt Q12809); assay: Inhibition of human ERG expressed in CHO cells by whole-cell voltage-clamp analysis; format: cell-based
Sequence of Voltage-gated inwardly rectifying potassium channel KCNH2 (Q12809 whole entry): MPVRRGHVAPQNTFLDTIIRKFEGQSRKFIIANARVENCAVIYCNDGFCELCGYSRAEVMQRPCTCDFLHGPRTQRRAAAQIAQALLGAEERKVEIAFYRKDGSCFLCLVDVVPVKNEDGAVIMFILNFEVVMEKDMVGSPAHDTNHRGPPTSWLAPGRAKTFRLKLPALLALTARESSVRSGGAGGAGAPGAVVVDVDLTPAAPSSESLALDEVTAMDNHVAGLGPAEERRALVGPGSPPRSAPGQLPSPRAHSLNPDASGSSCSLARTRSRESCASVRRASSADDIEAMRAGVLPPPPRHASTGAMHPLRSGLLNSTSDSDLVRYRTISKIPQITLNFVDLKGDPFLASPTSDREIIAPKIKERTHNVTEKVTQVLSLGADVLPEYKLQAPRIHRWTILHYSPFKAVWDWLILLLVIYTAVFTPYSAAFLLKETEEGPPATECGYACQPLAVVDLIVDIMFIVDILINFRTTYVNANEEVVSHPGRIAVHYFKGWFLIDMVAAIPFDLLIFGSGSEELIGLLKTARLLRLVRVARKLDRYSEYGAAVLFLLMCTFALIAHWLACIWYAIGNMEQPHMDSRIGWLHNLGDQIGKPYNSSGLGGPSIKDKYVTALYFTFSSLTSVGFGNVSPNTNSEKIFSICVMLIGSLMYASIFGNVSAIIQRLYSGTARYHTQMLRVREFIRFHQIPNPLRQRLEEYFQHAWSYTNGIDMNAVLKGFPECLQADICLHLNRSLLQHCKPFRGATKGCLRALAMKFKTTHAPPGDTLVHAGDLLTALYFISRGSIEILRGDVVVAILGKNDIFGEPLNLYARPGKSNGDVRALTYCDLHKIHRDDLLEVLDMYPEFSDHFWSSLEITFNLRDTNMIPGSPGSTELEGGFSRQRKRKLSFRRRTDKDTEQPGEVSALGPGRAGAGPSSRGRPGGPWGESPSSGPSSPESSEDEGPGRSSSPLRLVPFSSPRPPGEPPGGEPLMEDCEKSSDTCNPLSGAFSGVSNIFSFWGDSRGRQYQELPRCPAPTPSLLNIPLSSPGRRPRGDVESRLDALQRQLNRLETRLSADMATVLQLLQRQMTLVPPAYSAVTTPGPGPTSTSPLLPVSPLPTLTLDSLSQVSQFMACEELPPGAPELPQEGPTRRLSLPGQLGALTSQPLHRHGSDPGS
How it was run: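 CHO cells expressing hERG were held in Dulbecco's PBS with Ca/Mg, pH 7–7.2, at room temperature. Tail currents were recorded by automated whole-cell voltage clamp after 300 s exposure. […] Quinidine served as positive control and 0.25% DMSO buffer as negative control.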

[5] = Protein binding in human plasma; format: ADME, cell-free; conditions: read-out: PPB (converted)
CWR22R [6] = assay: Antitumor activity against human 22Rv1 cells xenografted in NMRI mouse assessed as inhibition of tumor growth by measuring T/C value at 15 mg/kg, iv administered on day 7 and 14 and measured on day 14; format: functional
How it was run: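 Male NMRI nu/nu mice, delivered at 4–6 weeks and quarantined at least 1 week, were implanted in the hind flank with cultured 22Rv1 cells. Mice were randomised at 80–200 mm³ tumour volume. Dosing was 15 mg/kg i.v. in 0.9% saline, given as three weekly treatments; controls received vehicle. Caliper tumour volumes were taken twice weekly, with T/C from group median relative tumour volumes, doubling/quadrupling times and body weight recorded.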

[7] = Toxicity in NMRI mouse xenografted with human 22Rv1 cells assessed as survival rate at 15 mg/kg, ip administered on day 7 and 14 and measured on day 49; format: organism-based; conditions: in vivo
[8] = Toxicity in NMRI mouse xenografted with human 22Rv1 cells assessed as body weight loss at 15 mg/kg, ip administered on day 7 and 14 and measured on day 49; format: organism-based; conditions: in vivo
CWR22R [9] = assay: Antitumor activity against human 22Rv1 cells xenografted in NMRI mouse assessed as tumor volume doubling time at […] administered on day 7 and 14 (reference value: 2.7 day); format: functional
CWR22R [10] = assay: Antitumor activity against human 22Rv1 cells xenografted in NMRI mouse assessed as tumor volume quadrupling time at […] administered on day 7 and 14 (reference value: 6.2 day); format: functional
CWR22R [11] = assay: Antitumor activity against human 22Rv1 cells xenografted in NMRI mouse assessed as reduction of tumor volume at […] administered on day 7 and 14 and measured on day 20; format: functional, organism-based
CWR22R [12] = assay: Antitumor activity against human 22Rv1 cells xenografted in NMRI mouse assessed as reduction of tumor volume at […] administered on day 7 and 14 and measured on day 10; format: functional, organism-based

Row | Structure (SMILES) | IC50 (DU-145) | IC50 (CWR22R [1]; 22Rv1, 96 h) | IC50 (LNCaP) | IC50 (VCaP) | IC50 (Androgen receptor) | Activity (DU-145) | Activity (CWR22R [1]) | Activity (LNCaP) | Activity (VCaP) | microsomal CLint at 3 µM [2] | half-life at 3 µM [3] | IC50 [4] | fraction unbound [5] | T/C (CWR22R [6]) | survival at 49 day [7] | Activity [8] | Time (CWR22R [9]) | Time (CWR22R [10]) | Activity (CWR22R [11]) | Activity (CWR22R [12])
1 | CC(O)(COc1ccc(C#N)cc1)C(=O)Nc1ccc(C#N)c(C(F)(F)F)c1 (racemic) | 44.6 µM | 24.8 µM | 20.9 µM | 24.5 µM | 0.036 µM |  |  |  |  |  |  |  |  |  |  |  |  |  |  | 
2 | C[C@](O)(CS(=O)(=O)c1ccc(F)cc1)C(=O)Nc1ccc(C#N)c(C(F)(F)F)c1 [(R)-BICALUTAMIDE] | 45.4 µM |  |  | 51.6 µM |  | Dose-dependent effect | Dose-dependent effect | Dose-dependent effect | Dose-dependent effect | 6.48 µL/min/mg | 3.57 h | > 25 µM | 0.02 |  |  |  |  |  |  | 
3 | CC(=O)O[C@@]12CO[C@@H]1C[C@H](O)[C@@]1(C)C(=O)[C@H](O)C3=C(C)[C@@H](OC(=O)[C@H](O)[C@@H](NC(=O)OC(C)(C)C)c4ccccc4)C[C@@](O)([C@@H](OC(=O)c4ccccc4)[C@H]21)C3(C)C [DOCETAXEL ANHYDROUS] |  |  |  |  |  |  |  |  |  |  |  |  |  | 22.4% | 100% | 19.8% | 6.3 days | 43.2 days | Active | Active
